Assay [1] concerns L1210. Briefly: Antitumor activity against mouse L1210 cells allografted DBA/2 mouse assessed as increase in life span. It is filed as functional.
The subject of assay [2] is Human alphaherpesvirus 1. Briefly: Antiviral activity against Herpes simplex virus type 1 infected in human KB cells assessed as inhibition of virus-induced cytopathic effect after 72 hrs by microscopically. It is filed as functional, organism-based. Put shortly: (§1)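 KB monolayers (18-24 h) were exposed to about 320 CCID50 of virus, with compound added within 15 min. CPE (0-4) and cytotoxicity were scored microscopically after 72 h at 37 °C. Virus rating was the summed (virus control − treated) CPE across drug levels, halved at partially toxic levels. Ratings: 0.5 slight/none, 0.5-0.9 moderate, 1.0 marked.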

In assay [3] the test system is KB. Kind of assay: Antiviral activity against Myxoma virus infected in human KB cells assessed as inhibition of virus-induced cytopathic effect after 72 hrs by microscopically. The class given is functional, cell-based. The gist of the method: as §1
A general note: Damage to the host cells serves as the signal in cytopathic effect assays.

For assay [4], the system named is Human alphaherpesvirus 1. Kind of assay: Antiviral activity against Herpes simplex virus type 1 infected in Swiss albino mouse assessed as increase in mouse survival at 0.033 mg/kg, ic single dose after 6 hrs of infection relative to control. It is filed as functional. The following applies: Human alphaherpesvirus 1, 6 h. Put shortly:
(§2)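 Swiss albino mice, six per group, were infected intracerebrally with HSV-1 at about 10 LD50. Six hours later each received a single ic drug injection in Hank's balanced salt solution. Controls received the same volume of Hank's solution alone. Efficacy was the increase in number of survivors versus controls.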

Assay [5] relates to L1210. Kind of assay: Antitumor activity against mouse L1210 cells allografted in BDF/1 mouse assessed as mouse survival upto 60 days at 600 mg/kg, ip qd treated 24 hrs after tumor implantation relative to control. The class given is functional. Put shortly: (§3)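 Female BDF1 mice, 6–8 per group, were inoculated ip with 1×10^5 viable L1210 cells. Drug was given ip once daily on days 1–5, starting 24 h after implant, in freshly prepared isotonic sterile saline. Controls received 0.2 mL saline. Read-outs were survivors (cures) and T/C, with survivors excluded from T/C. P values came from the Wilcoxon nonparametric method.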

Assay [6] deals with KB. Kind of assay: Antiviral activity against rhinovirus type 13 infected in human KB cells assessed as inhibition of virus-induced cytopathic effect after 72 hrs by microscopically. The conditions noted are these: Human rhinovirus A13. It is filed as functional, cell-based. The gist of the method: as §1
The test system of assay [7] is Human alphaherpesvirus 1. Kind of assay: Antiviral activity against Herpes simplex virus type 1 infected in Swiss albino mouse assessed as increase in mouse survival at 0.14 mg/kg, ic single dose after 6 hrs of infection relative to control. It is filed as functional. The conditions noted are these: Human alphaherpesvirus 1, 6 h. The gist of the method: as §2
The subject of another assay is Vaccinia virus. Kind of assay: Antiviral activity against Vaccinia virus infected in human KB cells assessed as inhibition of virus-induced cytopathic effect after 72 hrs by microscopically. The conditions noted are these: Orthopoxvirus vaccinia. It is filed as functional, organism-based.
The test system of assay [8] is L1210. Kind of assay: Antitumor activity against mouse L1210 cells allografted in BDF/1 mouse assessed as increase in life span at 600 mg/kg, ip qd treated 24 hrs after tumor implantation relative to control. The following applies: route intraperitoneal. The class given is functional. The gist of the method: as §3
The subject of a further assay is Suid alphaherpesvirus 1. Kind of assay: Antiviral activity against Pseudorabies virus infected in human KB cells assessed as inhibition of virus-induced cytopathic effect after 72 hrs by microscopically. It is filed as functional, organism-based.
Assay [9] has as its system L1210. Kind of assay: Antitumor activity against mouse L1210 cells allografted in BDF/1 mouse assessed as mouse survival at 600 mg/kg, ip qd treated 24 hrs after tumor implantation relative to control. The following applies: route intraperitoneal. It is filed as functional. The gist of the method:
as §3

The subject of assay [10] is L1210. Kind of assay: Antitumor activity against mouse L1210 cells allografted in BDF/1 mouse assessed as […] at 600 mg/kg, ip qd treated 24 hrs after tumor implantation relative to control. It is filed as functional. The following applies: route intraperitoneal. The gist of the method: as §3
Assay [11] concerns L1210. Kind of assay: Antitumor activity against mouse L1210 cells allografted in BDF/1 mouse assessed as tumor weight reduction on day 5 at 600 mg/kg, ip qd treated 24 hrs after tumor implantation relative to control. The arrangement: dose 600 mg/kg. It is filed as functional, organism-based.
The subject of assay [12] is L1210. Briefly: Antitumor activity against mouse L1210 cells allografted in BDF/1 mouse assessed as mouse survival upto 60 days at 400 mg/kg, ip qd treated 24 hrs after tumor implantation relative to control. The class given is functional, organism-based. The arrangement: dose 400 mg/kg. The gist of the method:
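BDF1 female mice, six to eight per group, inoculated ip with 1×10^5 viable L1210 cells. Drug was given ip once daily on days 1-5, starting 24 h after implant, in freshly prepared isotonic sterile saline. Controls received 0.2 mL saline. Read-out was survivors (cures) and T/C excluding survivors. P was derived by the Wilcoxon nonparametric method.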

The test system of assay [13] is L1210. Briefly: Antitumor activity against mouse L1210 cells allografted in BDF/1 mouse assessed as mouse survival at 400 mg/kg, ip qd treated 24 hrs after tumor implantation relative to control. The conditions noted are these: route intraperitoneal. The class given is functional. Put shortly: as §3
Assay [14] has as its system L1210. Briefly: Antitumor activity against mouse L1210 cells allografted in BDF/1 mouse assessed as tumor weight reduction on day 5 at 400 mg/kg, ip qd treated 24 hrs after tumor implantation relative to control. The class given is functional, organism-based. The arrangement: dose 400 mg/kg.

Calls of active or inactive are those of the source. No cut-off for these calls is given here.

For `N=c1nc2n(cc1F)[C@@H]1O[C@H](CO)[C@@H](O)[C@H]1O2`, the Activity in the assay with L1210 [1] is reported as 80%.
Consider `N=c1nc2n(cc1F)[C@@H]1O[C@H](CO)[C@@H](OP(=O)(O)O)[C@H]1O2`, for which the inhibition entry in the assay with Human alphaherpesvirus 1 [2] was “Active”.
Turning to `N=c1ccn([C@@H]2O[C@H](CO)[C@@H](OP(=O)(O)O)[C@@H]2O)c(N)n1`, the inhibition result in the assay on KB [3], with Vaccinia virus, in the assay on Suid alphaherpesvirus 1, in the assay with Human alphaherpesvirus 1 [2] and in the assay on L1210 [11] was “Active” each time. Moreover, in the assay on Human alphaherpesvirus 1 [4], the survival at 0.033 mg/kg was found to be 0%. In addition, the survival at 600 mg/kg in the assay with L1210 [5] (route intraperitoneal) was 33%. Besides, the inhibition entry in the assay with KB [6] was “inactive”. The survival at 0.14 mg/kg with Human alphaherpesvirus 1 [7] is 50%. In addition, the Activity in the assay on L1210 [8] is on record as 144%. The Survival in the assay with L1210 [9] was found to be 22.5 days. The T/C in the assay on L1210 [10] is reported as 2.44.
For `Nc1ccn([C@@H]2O[C@H](CO)[C@@H](OP(=O)(O)O)[C@@H]2O)c(=O)n1`, the inhibition entry in the assay on KB [3], with KB [6], in the assay on Vaccinia virus, in the assay on Suid alphaherpesvirus 1 and in the assay on Human alphaherpesvirus 1 [2] was “Active” each time.
As for `N=c1nc(N)n([C@@H]2O[C@H](CO)[C@@H](OP(=O)(O)O)[C@@H]2O)cc1F`, the inhibition entry with KB [3], with Vaccinia virus, with Suid alphaherpesvirus 1 and in the assay on Human alphaherpesvirus 1 [2] was “Active” throughout. For the same molecule, the inhibition result in the assay on KB [6] is “inactive”.
In the case of `N=c1ccn2c(n1)O[C@@H]1[C@H](O)[C@@H](CO)O[C@H]12`, the outcome in the assay on L1210 [5] was inactive. Moreover, the Survival in the assay on L1210 [9] turned out to be 24 days. The T/C with L1210 [10] worked out at 2.81. Further, the inhibition result in the assay on L1210 [11] is “Active”.
In the case of `N=c1ccn([C@@H]2O[C@H](CO)[C@@H](O)[C@@H]2O)c(N)n1`, the inhibition result in the assay with KB [3], with Vaccinia virus, in the assay with Suid alphaherpesvirus 1, with Human alphaherpesvirus 1 [2] and in the assay with L1210 [14] was “Active” throughout. The outcome with L1210 [12] was Active. In the assay on L1210 [13], the Survival was determined as 60 days.
Consider `N=c1ccn2c(n1)O[C@@H]1[C@H](OP(=O)(O)O)[C@@H](CO)O[C@H]12`, for which the inhibition entry in the assay with KB [3], in the assay with KB [6], in the assay on Vaccinia virus, in the assay with Suid alphaherpesvirus 1, in the assay on Human alphaherpesvirus 1 [2] and with L1210 [11] was “Active” each time. In the assay with Human alphaherpesvirus 1 [4], the survival at 0.033 mg/kg is 0%. Besides, the outcome in the assay on L1210 [5] was inactive. In addition, in the assay with Human alphaherpesvirus 1 [7], the survival at 0.14 mg/kg amounted to 40%. Moreover, the Survival in the assay with L1210 [9] came out at 17.5 days. Besides, the T/C in the assay on L1210 [10] was 2.07.
Consider `Nc1ccn([C@@H]2O[C@H](CO)[C@@H](O)[C@@H]2O)c(=O)n1` [CYTARABINE], for which the inhibition result with KB [3], in the assay on Vaccinia virus, in the assay with Suid alphaherpesvirus 1 and with Human alphaherpesvirus 1 [2] was “Active” each time. Besides, the survival at 0.033 mg/kg in the assay with Human alphaherpesvirus 1 [4] worked out at 0%. Moreover, in the assay on Human alphaherpesvirus 1 [7], the survival at 0.14 mg/kg amounted to 40%.

These data come from ChEMBL document CHEMBL3227966, “Synthesis and antitumor and antiviral activities of 1-beta-D-arabinofuranosyl-2-amino-1,4(2H)-iminopyrimidine and its derivatives” (1979).
